Measurements published in ChEMBL document CHEMBL1811843, “Analogue-based design, synthesis and molecular docking analysis of 2,3-diaryl quinazolinones as non-ulcerogenic anti-inflammatory agents” (Bioorg Med Chem, 2011).

How the values were obtained:
Rattus norvegicus [1] = assay: Antiinflammatory activity in rat assessed as inhibition of carrageenan-induced paw edema at 50 mg/kg, po measured after 360 min by Plethysmograph; assay type: functional; details: 6 h
Outline: (§1)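 Rats randomly grouped, six per group, housed at 25 °C with a 12 h light/dark cycle and acclimatized one week. Test compounds given orally at 50 mg/kg with CMC-Na as vehicle, and indomethacin 10 mg/kg as standard. Edema induced by 0.1 ml carrageenan solution injected into the hind paw. Paw volume measured by mercury-displacement plethysmograph before and 90, 180, 270 and 360 min after injection. % edema inhibition calculated from test and control paw volumes before and after carrageenan. Results given as mean ± SEM.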

Rattus norvegicus [2] = assay: Antiinflammatory activity in rat assessed as inhibition of carrageenan-induced paw edema at 50 mg/kg, po measured after 180 min by Plethysmograph; assay type: functional; details: 3 h; outline: as §1
Rattus norvegicus [3] = assay: Antiinflammatory activity in rat assessed as inhibition of carrageenan-induced paw edema at 50 mg/kg, po measured after 270 min by Plethysmograph; assay type: functional; details: 4.5 h; outline: as §1
Rattus norvegicus [4] = assay: Toxicity in albino Wistar rat assessed as ulcerogenic activity measuring gastric ulcer lesion index at 100 mg/kg, po once daily for four consecutive days; assay type: organism-based, Stomach; design: dose 100 mg/kg, route oral; details: in vivo
Outline: (§2)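 Wistar albino rats (150–200 g, either sex, fasted) were randomized into groups of 10 and dosed orally once daily for four days alongside a vehicle control group. Rats were killed under deep ether anaesthesia and stomachs removed, opened along the greater curvature, and examined under a dissecting microscope for lesions or bleeding. Ulcer lesion index is given in cm.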

Rattus norvegicus [5] = assay: Antiinflammatory activity in rat assessed as inhibition of carrageenan-induced paw edema at 50 mg/kg, po measured after 90 min by Plethysmograph; assay type: functional; details: 1.5 h; outline: as §1
[6] = biological target: T1, Prostaglandin G/H synthase 1 (Ovis aries) (UniProt P05979); assay: Inhibition of sheep COX-1 at 20 uM by cayman colorimetric assay
T1 sequence (whole entry): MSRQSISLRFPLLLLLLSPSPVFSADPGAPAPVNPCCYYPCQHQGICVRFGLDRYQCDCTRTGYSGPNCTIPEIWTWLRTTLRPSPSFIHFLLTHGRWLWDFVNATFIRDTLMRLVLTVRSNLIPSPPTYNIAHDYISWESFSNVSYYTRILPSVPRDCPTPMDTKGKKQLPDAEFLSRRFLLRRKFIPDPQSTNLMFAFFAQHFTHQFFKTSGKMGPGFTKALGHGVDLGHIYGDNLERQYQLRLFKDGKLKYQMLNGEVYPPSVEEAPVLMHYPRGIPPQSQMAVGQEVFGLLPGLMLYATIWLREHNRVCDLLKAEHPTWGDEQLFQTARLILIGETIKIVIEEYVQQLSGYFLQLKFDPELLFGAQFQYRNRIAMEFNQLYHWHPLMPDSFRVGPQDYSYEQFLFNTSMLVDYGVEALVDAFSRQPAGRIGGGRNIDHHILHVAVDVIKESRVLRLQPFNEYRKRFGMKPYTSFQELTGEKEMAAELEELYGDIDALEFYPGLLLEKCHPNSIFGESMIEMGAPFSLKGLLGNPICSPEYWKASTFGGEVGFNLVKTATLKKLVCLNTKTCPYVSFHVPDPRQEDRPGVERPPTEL
Outline: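 Ovine COX-1 activity measured with a commercial ovine COX-1/COX-2 inhibitor screening kit, with calculations done per the kit guidelines. Each value is the mean of two determinations.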

Ovis aries = species: Ovis aries; assay: Selectivity ratio of inhibition for sheep COX-1 to inhibition for sheep COX-2 at 20 uM
Rattus norvegicus [7] = assay: Toxicity in albino Wistar rat assessed as ulcerogenic activity measuring gastric ulcer lesion index at 10 mg/kg, po once daily for four consecutive days; assay type: organism-based, Stomach; design: dose 10 mg/kg, route oral; details: in vivo; outline: as §2
Rattus norvegicus [8] = species: Rattus norvegicus; assay: animal or person; details: po, 6 h, read-out: INH
Rattus norvegicus [9] = assay: Toxicity in albino Wistar rat assessed as ulcerogenic activity measuring gastric ulcer lesion index at 50 mg/kg, po once daily for four consecutive days; assay type: organism-based, Stomach; design: dose 50 mg/kg, route oral; details: in vivo; outline: as §2
Rattus norvegicus [10] = species: Rattus norvegicus; assay: animal or person; details: po, 1.5 h, read-out: INH
Rattus norvegicus [11] = species: Rattus norvegicus; assay: animal or person; details: po, 4.5 h, read-out: INH
Rattus norvegicus [12] = species: Rattus norvegicus; assay: animal or person; details: po, 3 h, read-out: INH

| inhibition [6] [%] | Selectivity ratio (Ovis aries) | SMILES | inhibition in vivo at 50 mg/kg (Rattus norvegicus [1]) [%] | inhibition in vivo at 50 mg/kg (Rattus norvegicus [2]) [%] | inhibition in vivo at 50 mg/kg (Rattus norvegicus [3]) [%] | Activity (Rattus norvegicus [4]) [cm] | inhibition in vivo at 50 mg/kg (Rattus norvegicus [5]) [%] | Activity (Rattus norvegicus [7]) [cm] | inhibition in vivo at 10 mg/kg (Rattus norvegicus [8]) [%] | Activity (Rattus norvegicus [9]) [cm] | inhibition in vivo at 10 mg/kg (Rattus norvegicus [10]) [%] | inhibition in vivo at 10 mg/kg (Rattus norvegicus [11]) [%] | inhibition in vivo at 10 mg/kg (Rattus norvegicus [12]) [%] |
| --- | --- | --- | --- | --- | --- | --- | --- | --- | --- | --- | --- | --- | --- |
| 0 |  | CS(=O)(=O)c1ccc(-n2c(-c3ccccc3)nc3cc(Cl)ccc3c2=O)cc1 | 45 | 37 | 42 | 0 | 32 |  |  |  |  |  |  |
|  |  | CSc1ccc(-n2c(-c3ccccc3)nc3ccc(Br)cc3c2=O)cc1 | 39 | 33 | 35 |  | 30 |  |  |  |  |  |  |
| 4 | 0.04 | CS(=O)(=O)c1ccc(-n2c(-c3ccccc3)nc3ccc(Br)cc3c2=O)cc1 | 49 | 40 | 44 | 0 | 38 |  |  |  |  |  |  |
| 15 | 0.238 | CS(=O)(=O)c1ccc(-n2c(-c3ccccc3)nc3cc(F)ccc3c2=O)cc1 | 41 | 34 | 39 |  | 30 |  |  |  |  |  |  |
|  |  | COc1ccc(-c2nc3cc(F)ccc3c(=O)n2-c2ccc(SC)cc2)cc1 | 40 | 34 | 37 |  | 31 |  |  |  |  |  |  |
|  |  | COc1ccc2c(c1)c(CC(=O)O)c(C)n2C(=O)c1ccc(Cl)cc1 [INDOMETHACIN] |  |  |  |  |  | 1.42 | 13 | 11.48 | 41 | 49 | 58 |
|  |  | COc1ccc(-c2nc3ccc(Br)cc3c(=O)n2-c2ccc(SC)cc2)cc1 | 42 | 35 | 39 |  | 32 |  |  |  |  |  |  |
| 12 | 0.167 | COc1ccc(-c2nc3cc(Cl)ccc3c(=O)n2-c2ccc(S(C)(=O)=O)cc2)cc1 | 43 | 38 | 41 |  | 37 |  |  |  |  |  |  |
|  |  | COc1ccc(-c2nc3cc(Cl)ccc3c(=O)n2-c2ccc(SC)cc2)cc1 | 47 | 38 | 43 |  | 36 |  |  |  |  |  |  |
| 13 | 0.31 | CS(=O)(=O)c1ccc(-n2c(-c3ccccc3)nc3ccccc3c2=O)cc1 | 39 | 33 | 36 |  | 30 |  |  |  |  |  |  |
| 24 | 0.471 | COc1ccc(-c2nc3ccccc3c(=O)n2-c2ccc(S(C)(=O)=O)cc2)cc1 | 46 | 38 | 42 |  | 35 |  |  |  |  |  |  |
| 7 | 0.106 | COc1ccc(-c2nc3ccc(Br)cc3c(=O)n2-c2ccc(S(C)(=O)=O)cc2)cc1 | 54 | 41 | 49 |  | 39 |  |  |  |  |  |  |
|  |  | CSc1ccc(-n2c(-c3ccccc3)nc3cc(Cl)ccc3c2=O)cc1 | 39 | 32 | 34 |  | 31 |  |  |  |  |  |  |
|  |  | CSc1ccc(-n2c(-c3ccccc3)nc3cc(F)ccc3c2=O)cc1 | 40 | 36 | 39 |  | 29 |  |  |  |  |  |  |
| 29 | 0.453 | COc1ccc(-c2nc3cc(F)ccc3c(=O)n2-c2ccc(S(C)(=O)=O)cc2)cc1 | 39 | 34 | 36 |  | 31 |  |  |  |  |  |  |

| SMILES | inhibition [6] [%] | Selectivity ratio (Ovis aries) | inhibition in vivo at 50 mg/kg (Rattus norvegicus [1]) [%] | inhibition in vivo at 50 mg/kg (Rattus norvegicus [2]) [%] | inhibition in vivo at 50 mg/kg (Rattus norvegicus [3]) [%] | Activity (Rattus norvegicus [4]) [cm] | inhibition in vivo at 50 mg/kg (Rattus norvegicus [5]) [%] | Activity (Rattus norvegicus [7]) [cm] | inhibition in vivo at 10 mg/kg (Rattus norvegicus [8]) [%] | Activity (Rattus norvegicus [9]) [cm] | inhibition in vivo at 10 mg/kg (Rattus norvegicus [10]) [%] | inhibition in vivo at 10 mg/kg (Rattus norvegicus [11]) [%] | inhibition in vivo at 10 mg/kg (Rattus norvegicus [12]) [%] |
| --- | --- | --- | --- | --- | --- | --- | --- | --- | --- | --- | --- | --- | --- |
| CSc1ccc(-n2c(-c3ccccc3)nc3ccccc3c2=O)cc1 | 12 | 0.3 | 38 | 32 | 34 |  | 29 |  |  |  |  |  |  |
| COc1ccc(-c2nc3ccccc3c(=O)n2-c2ccc(SC)cc2)cc1 | 30 | 0.536 | 40 | 34 | 38 |  | 30 |  |  |  |  |  |  |
